{"data": "Experimental data gathered from unrelated publications", "medium": "plasma", "note": "Compare with care: the assays were run in different laboratories."}
{"SMILES": "OCc1nc2ccc(NCc3ccc(C(F)(F)F)cc3)cc2[nH]1", "system": "male BALB/c mouse", "conditions": "intravenous, 1 mg/kg", "quantity": "CL/F", "value": "61.7 mL/min/kg"}
{"SMILES": "COc1cc(-c2cc(C(C)=O)n3ccccc23)c(OC)cc1Cn1ccnc1", "system": "male Sprague-Dawley rat", "conditions": "intravenous, 5 mg/kg", "quantity": "Tmax", "value": "0.016 h"}
{"SMILES": "Cc1ccc(OCC(=O)N[C@@H](Cc2c[nH]c3ccccc23)C(=O)OC(C)C)cc1", "system": "male Sprague-Dawley mouse", "conditions": "oral, 20 mg/kg", "quantity": "clearance", "value": "32.3 mL/min/kg"}
{"SMILES": "NCc1ccc(-c2nn(Cc3ccccc3)c3ccccc23)o1", "system": "male CD-1 mouse", "conditions": "intravenous, 5 mg/kg", "quantity": "C0", "value": "1520 ng/mL"}
{"SMILES": "CCOC(=O)C1=C(CN2CCC[C@@H]2C(=O)Nc2ccc(B(O)O)cc2)NC(c2nccs2)=N[C@H]1c1ccc(F)cc1Br", "system": "CD-1 mouse", "conditions": "intravenous, 2 mg/kg", "quantity": "C0", "value": "2160 ng/mL"}
{"SMILES": "OCc1ccc(-c2nn(Cc3ccccc3)c3ccccc23)o1", "system": "male CD-1 mouse", "conditions": "intravenous, 5 mg/kg", "quantity": "C0", "value": "5100 ng/mL"}
{"SMILES": "O=C1CCC(N2Cc3cc(CO)c(F)cc3C2=O)C(=O)N1 (centres unmarked)", "system": "male CD-1 mouse", "conditions": "intravenous, 1 mg/kg", "quantity": "C0", "value": "2190 ng/mL"}
{"SMILES": "CN(C)C(=O)c1cc2cnc(Nc3ccc(-c4ccc5c(=O)cc(N6CCOCC6)oc5c4)cc3)nc2n1C1CCCC1.Cl", "system": "BALB/c mouse", "conditions": "oral, 20 mg/kg", "quantity": "CL/F", "value": "43.3 mL/min/kg"}
{"SMILES": "NCc1cc2c(cc1F)C(=O)N(C1CCC(=O)NC1=O)C2 (centres unmarked)", "system": "male CD-1 mouse", "conditions": "intravenous, 1 mg/kg", "quantity": "C0", "value": "2000 ng/mL"}
{"SMILES": "Cc1ncsc1-c1ccc([C@H](CC(=O)N2CCN(c3ccc(C#Cc4ccc(C(=O)N5CCC(n6cc(-c7ccc8c(c7)CCN8C(=O)Cc7cccc(OC(F)(F)F)c7)c7c(N)ncnc76)CC5)cc4)cn3)CC2)NC(=O)[C@@H]2C[C@@H](O)CN2C(=O)[C@@H](NC(=O)C2(F)CC2)C(C)(C)C)cc1", "system": "male C57BL/6 mouse", "conditions": "intravenous, 1 mg/kg", "quantity": "clearance", "value": "2.3 mL/min/kg"}
{"SMILES": "C=CCn1c(=O)c2cnc(Nc3ccc(N4CCN(C)CC4)cc3)nc2n1-c1ccc2c(n1)[C@@](O)(CC)CC2", "system": "dog", "conditions": "oral, 10 mg/kg", "quantity": "Cmax", "value": "2100 nM"}
{"SMILES": "COc1ccc(N(Cc2csc(-c3ccccc3)n2)C(=O)CCCCCC(=O)NO)cc1", "system": "female Sprague-Dawley rat", "conditions": "oral, 30 mg/kg", "quantity": "Tmax", "value": "1 h"}
{"SMILES": "Cc1ncsc1-c1ccc([C@H](C)NC(=O)[C@@H]2C[C@@H](O)CN2C(=O)[C@@H](NC(=O)CCc2ccc(C#Cc3ccc(C(=O)NCCCn4cc(-c5ccc6c(c5)CCN6C(=O)Cc5cccc(OC(F)(F)F)c5)c5c(N)ncnc54)cc3)cn2)C(C)(C)C)cc1", "system": "male C57BL/6 mouse", "conditions": "intravenous, 1 mg/kg", "quantity": "clearance", "value": "2.5 mL/min/kg"}
{"SMILES": "C[C@H]1Oc2cc(cnc2N)-c2c(nn(C)c2C#N)CN(C)C(=O)c2ccc(F)cc21", "system": "male Sprague-Dawley rat", "conditions": "oral, 10 mg/kg, single dose", "quantity": "Tmax", "value": "1.36 h"}
